This note sets out measurements from ChEMBL document CHEMBL3046184, “New analogues of (E)-β-farnesene with insecticidal activity and binding affinity to aphid odorant-binding proteins” (J Agric Food Chem, 2011).

Assay [1] concerns the target T1, Odorant-binding protein 3 (Acyrthosiphon pisum) (UniProt C1KUY3).
T1 sequence (whole entry): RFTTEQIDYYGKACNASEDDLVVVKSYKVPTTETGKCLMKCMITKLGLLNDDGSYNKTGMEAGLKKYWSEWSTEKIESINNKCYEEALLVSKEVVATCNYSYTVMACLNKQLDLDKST
The assay can be described thus: Displacement of fluorescent probe 1-NPN from Acyrthosiphon pisum (pea aphid) recombinant OBP3 by competitive binding assay. The method, boiled down: (§1)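 Recombinant A. pisum OBP and the probe 1-NPN were each at 2 μM in 50 mM Tris-HCl, titrated with competitor to 2-16 μM final. Excitation was at 337 nm, with emission recorded at 380-450 nm and intensity read at the maximum (406-409 nm). The IC50 was taken as the concentration halving initial fluorescence, and Ki = IC50/(1+[1-NPN]/K1-NPN) using free 1-NPN.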

In another assay the test system is Aphis gossypii. The assay can be described thus: Insecticidal activity against 3 day old Aphis gossypii (cotton aphid) in compound treated cabbage leaves at 600 microg/mL at 24 to 26 degC for 24 hr. Format: functional, organism-based. An outline of the steps: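 Compound was dissolved in acetone/methanol/water (1:1:18). Cabbage leaves (~5 cm) bearing aphids were dipped for 5 s and air-dried, then held in Petri dishes. Dead aphids were counted. Solvent served as the negative control and thiacloprid as the positive reference.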

Assay [2] is described as follows: Displacement of fluorescent probe 1-NPN from Acyrthosiphon pisum (pea aphid) recombinant OBP2 by competitive binding assay.
Assay [3] addresses T2, Odorant-binding protein 1 (Acyrthosiphon pisum) (UniProt C1KUY1).
T2 sequence (whole entry): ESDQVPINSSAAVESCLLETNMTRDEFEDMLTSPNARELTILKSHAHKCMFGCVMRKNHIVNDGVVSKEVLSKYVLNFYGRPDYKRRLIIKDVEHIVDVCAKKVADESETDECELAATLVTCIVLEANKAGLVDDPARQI
The assay can be described thus: Displacement of fluorescent probe 1-NPN from Acyrthosiphon pisum (pea aphid) recombinant OBP1 by competitive binding assay. The method, boiled down: as §1

The source made the active and inactive calls. No cut-off for these calls is given here.

For `CC(C)=CCC/C(C)=C/COC(=O)c1cc(C)nn1C(C)(C)C`, the outcome in assay [1] was Active.
As to `CC(C)=CCC/C(C)=C/COC(=O)c1cc(C(C)C)nn1C(C)(C)C`, the result in assay [1] was Active.
Regarding `CC(C)=CCC/C(C)=C/COC(=O)c1cc(-c2ccccc2)nn1C(C)(C)C`, in the assay on Aphis gossypii, the outcome was Active.
Consider `N#C/N=C1\SCCN1Cc1ccc(Cl)nc1`, for which the outcome in assay [1] was Active.
With `CC(C)=CCC/C(C)=C/COC(=O)c1ccc(Br)cc1`, the outcome (in assay [2]; in assay [3]; in assay [1]; in the assay on Aphis gossypii) was Active.
With `CC(C)=CCC/C(C)=C/COC(=O)c1c(F)cccc1F`, the result in assay [2], in assay [3] and in assay [1] was Active.
For `CC(C)=CCC/C(C)=C/COC(=O)c1cc(C(C)C)nn1-c1ccc([N+](=O)[O-])cc1`, the result in assay [2], in assay [3] and in assay [1] was Active.
With `CCCc1cc(C(=O)OC/C=C(\C)CCC=C(C)C)n(C(C)(C)C)n1`, the result in assay [1] was Active.
As for `CC(C)=CCC/C(C)=C/COC(=O)c1cc(-c2ccccc2)nn1-c1ccc([N+](=O)[O-])cc1`, the result in assay [2], in assay [3] and in assay [1] was Active.
For `CC(C)=CCC/C(C)=C/COC(=O)c1cc(-c2ccccc2)nn1-c1ccccc1`, the outcome in the assay on Aphis gossypii was Active.
